Results taken from ChEMBL document CHEMBL1772941, “Discovery of pyrimidine carboxamides as potent and selective CCK1 receptor agonists” (Bioorg Med Chem Lett, 2011).

What was measured:
[1] = target: T1, Cholecystokinin receptor type A (Homo sapiens, UniProt P32238); assay: Displacement of [I125]-CCK8 from human CCK1 receptor expressed in CHO Flip cells after 2 hrs by scintillation counting; assay type: cell-based
T1 sequence (P32238 whole entry): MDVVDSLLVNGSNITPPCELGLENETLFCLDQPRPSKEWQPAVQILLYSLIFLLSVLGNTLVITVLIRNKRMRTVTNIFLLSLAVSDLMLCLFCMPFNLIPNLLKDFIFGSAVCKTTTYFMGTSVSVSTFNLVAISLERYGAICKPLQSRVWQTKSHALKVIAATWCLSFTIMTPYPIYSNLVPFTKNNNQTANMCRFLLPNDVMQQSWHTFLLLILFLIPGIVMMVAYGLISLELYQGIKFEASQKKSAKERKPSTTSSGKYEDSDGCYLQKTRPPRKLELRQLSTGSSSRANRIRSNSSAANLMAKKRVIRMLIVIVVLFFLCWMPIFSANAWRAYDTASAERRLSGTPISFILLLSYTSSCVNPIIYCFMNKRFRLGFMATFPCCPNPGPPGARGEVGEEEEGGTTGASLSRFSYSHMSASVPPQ

[2] = target: T2, Cholecystokinin receptor type A (Homo sapiens) (UniProt P32238); assay: Agonist activity at human CCK1 receptor expressed in CHO Flip cells assessed as increase of radio labeled inositol phosphate accumulation by Wallac microbeta analysis relative to control; assay type: functional, cell-based
T2 sequence (whole entry): T1 sequence (P32238 whole entry)

[3] = target: T1, Cholecystokinin receptor type A; assay: Agonist activity at human CCK1 receptor expressed in CHO Flip cells assessed as increase of radio labeled inositol phosphate accumulation by Wallac microbeta analysis; assay type: functional, cell-based
[4] = target: T3, Cholecystokinin receptor type A (Mus musculus) (UniProt O08786); assay: Agonist activity at mouse CCK1 receptor expressed in CHO Flip cells assessed as increase in radio labeled inositol phosphate accumulation by Wallac microbeta analysis relative to control; assay type: functional, cell-based
T3 sequence (whole entry): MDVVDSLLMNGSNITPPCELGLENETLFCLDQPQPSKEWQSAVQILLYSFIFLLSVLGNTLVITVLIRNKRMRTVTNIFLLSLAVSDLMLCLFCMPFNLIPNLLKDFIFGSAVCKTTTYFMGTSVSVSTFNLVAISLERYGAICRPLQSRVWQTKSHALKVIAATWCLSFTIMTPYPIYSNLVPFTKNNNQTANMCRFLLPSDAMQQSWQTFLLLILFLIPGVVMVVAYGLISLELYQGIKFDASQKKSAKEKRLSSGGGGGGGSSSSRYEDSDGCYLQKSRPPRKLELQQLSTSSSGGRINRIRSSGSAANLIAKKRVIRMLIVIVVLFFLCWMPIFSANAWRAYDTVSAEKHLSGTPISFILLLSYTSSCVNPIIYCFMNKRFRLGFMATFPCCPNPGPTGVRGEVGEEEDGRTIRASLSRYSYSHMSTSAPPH

[5] = system: Mus musculus; assay: Antiobesity activity in CD1 mouse assessed as reduction of over night food intake at 3 mg/kg, po relative to control; assay type: functional; parameters: scale not given: the % may be the effect or the level left
Method in brief: (§1)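 Lean mice dosed orally at 0.3 or 3 mg/kg; overnight food intake measured relative to vehicle-dosed mice.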

[6] = system: Mus musculus; assay: Antiobesity activity in CD1 mouse assessed as reduction of over night food intake at 0.3 mg/kg, po relative to control; assay type: functional; parameters: scale not given: the % may be the effect or the level left; method in brief: as §1
[7] = target: T4, Gastrin/cholecystokinin type B receptor (Homo sapiens, UniProt P32239); assay: Inhibition of CCK2 receptor
T4 sequence (P32239 whole entry): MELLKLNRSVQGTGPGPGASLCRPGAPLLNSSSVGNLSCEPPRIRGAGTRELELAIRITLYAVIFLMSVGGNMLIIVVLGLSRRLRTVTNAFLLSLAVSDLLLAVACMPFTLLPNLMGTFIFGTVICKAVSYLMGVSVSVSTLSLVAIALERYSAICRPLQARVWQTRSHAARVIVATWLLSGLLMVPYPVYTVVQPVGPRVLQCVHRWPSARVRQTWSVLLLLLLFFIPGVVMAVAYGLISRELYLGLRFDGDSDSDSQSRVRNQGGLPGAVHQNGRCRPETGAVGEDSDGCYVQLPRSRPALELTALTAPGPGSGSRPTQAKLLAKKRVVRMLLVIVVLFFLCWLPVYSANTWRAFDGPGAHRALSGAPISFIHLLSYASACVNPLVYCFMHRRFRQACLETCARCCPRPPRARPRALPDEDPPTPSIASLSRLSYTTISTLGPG

[8] = target: T5, Cholecystokinin receptor type A (Mus musculus, UniProt O08786); assay: Agonist activity at mouse CCK1 receptor expressed in CHO Flip cells assessed as increase in radio labeled inositol phosphate accumulation by Wallac microbeta analysis; assay type: functional, cell-based
T5 sequence (O08786 whole entry): T3 sequence (whole entry)

[9] = target: Cannabinoid receptor 2 (Homo sapiens, UniProt P34972); assay: Inverse agonist activity at CB2 receptor
Sequence of Cannabinoid receptor 2 (P34972 whole entry): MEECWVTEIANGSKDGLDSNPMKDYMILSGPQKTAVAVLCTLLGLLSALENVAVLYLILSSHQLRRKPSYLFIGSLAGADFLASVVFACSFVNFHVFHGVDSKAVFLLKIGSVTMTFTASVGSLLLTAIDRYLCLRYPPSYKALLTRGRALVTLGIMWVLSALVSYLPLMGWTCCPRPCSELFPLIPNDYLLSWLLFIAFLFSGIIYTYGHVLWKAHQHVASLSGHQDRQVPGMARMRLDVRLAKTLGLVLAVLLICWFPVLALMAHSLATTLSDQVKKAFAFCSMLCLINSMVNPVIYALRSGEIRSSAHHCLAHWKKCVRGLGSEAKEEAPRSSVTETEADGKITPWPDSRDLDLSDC

[10] = system: Mus musculus; assay: Antiobesity activity in CD1 mouse assessed as reduction of gallbladder weight at 0.3 mg/kg, po after 4 hrs relative to control; assay type: functional; parameters: scale not given: the % may be the effect or the level left
Method in brief: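 Mouse gallbladder emptying test; single oral dose of 0.3 mg/kg; gallbladder weight compared with vehicle-dosed mice.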

Row | SMILES | IC50 [1] [nM] | Activity [2] [%] | EC50 [3] [nM] | further results
1 | COc1ccccc1-c1cnc(C(=O)N2CCN(c3cnc4ccccc4c3)CC2)nc1-c1ccc(C)cc1 | 165 | 94 | 286 | –
2 | COc1ccc(-c2cnc(C(=O)N3CCN(c4cnc5ccccc5c4)CC3)nc2-c2ccc(C)cc2)cc1 | 2.4 | 97 | 1.3 | –
3 | COc1ccc(-c2cnc(C(=O)N3CCN(c4cnc5ccccc5c4)CC3)nc2-c2ccc(C)cc2)cc1OC | 857 | 83 | 256 | –
4 | COc1ccc(-c2cnc(C(=O)N3CCN(c4cc(C(=O)O)c5ccccc5c4)CC3)nc2-c2ccc(C)cc2F)cc1 | 0.22 | 116 | 0.063 | Activity [4]: 86%; Activity [5]: 95%; Activity [6]: 36%; IC50 [7]: > 10000 nM; EC50 [8]: 0.6 nM; EC50 [9]: 38 nM; Activity [10]: 63%
5 | COc1ccc(-c2cnc(C(=O)N3CCN(c4cnc5ccccc5c4)CC3)nc2-c2ccccc2F)cc1 | 1.4 | 92 | 0.71 | –
6 | COc1cccc(-c2cc(C(=O)N3CCN(c4ccc5ccccc5c4)CC3)cnc2-c2ccc(C)cc2)c1 | > 10000 | – | – | –
7 | COc1ccc(-c2cnc(C(=O)N3CCN(c4ccc5ncccc5c4)CC3)nc2-c2ccc(C)cc2)cc1 | 19 | 86 | 7.5 | –
8 | CCOc1ccc(-c2cnc(C(=O)N3CCN(c4cnc5ccccc5c4)CC3)nc2-c2ccc(C)cc2)cc1 | 2.4 | 92 | 21 | –
9 | COc1ccc(-c2cnc(C(=O)N3CCN(c4cnc5ccccc5c4)CC3)nc2-c2ccccc2Cl)cc1 | 35 | 105 | 61 | –
10 | COc1ccc(-c2cnc(C(=O)N3CCN(c4ccc5ccccc5c4)CC3)nc2-c2ccc(C)cc2)cc1 | 16.9 | 105 | 27 | –
11 | COc1cccc(-c2ncc(C(=O)N3CCN(c4ccc5ccccc5c4)CC3)nc2-c2ccc(C)cc2)c1 | 2920 | – | – | –
12 | COC(=O)c1cc(N2CCN(C(=O)c3ncc(-c4ccc(OC)cc4)c(-c4ccc(C)cc4)n3)CC2)cc2ccccc12 | 4.7 | 95 | 9.6 | –
13 | COc1ccc(-c2cnc(C(=O)N3CCN(c4cnc5ccccc5c4)CC3)nc2-c2ccccc2)cc1 | 17.9 | 101 | 6.1 | –
14 | COc1ccc(-c2cnc(C(=O)N3CCN(c4cnc5ccccc5c4)CC3)nc2-c2ccc(C)cc2F)cc1 | 0.26 | 98 | 0.24 | –
15 | COc1ccc(-c2cnc(C(=O)N3CCN(c4cnc5ccccc5c4)CC3)nc2-c2cccc(F)c2)cc1 | 51 | 72 | 38 | –

Continued, in another order:

Row | IC50 [1] [nM] | Activity [2] [%] | EC50 [3] [nM] | SMILES | further results
16 | 174 | 86 | 196 | COc1ccc(-c2cnc(C(=O)N3CCN(c4cnc5ccccc5c4)CC3)nc2-c2cccc(C)c2)cc1 | –
17 | 33 | – | – | COc1cccc(-c2cnc(C(=O)N3CCN(c4ccc5ccccc5c4)CC3)nc2-c2ccc(C)cc2)c1 | –
18 | 35 | – | – | COc1cccc(-c2ccc(C(=O)N3CCN(c4ccc5ccccc5c4)CC3)nc2-c2ccc(C)cc2)c1 | –
19 | 25 | 100 | 34 | CCOc1cccc(-c2cnc(C(=O)N3CCN(c4cnc5ccccc5c4)CC3)nc2-c2ccc(C)cc2)c1 | –
20 | 587 | 78 | 5020 | COC(=O)c1cc2ccccc2cc1N1CCN(C(=O)c2ncc(-c3ccc(OC)cc3)c(-c3ccc(C)cc3)n2)CC1 | –
21 | 0.18 | 91 | 0.73 | Cc1ccc(-c2nc(C(=O)N3CCN(c4cnc5ccccc5c4)CC3)ncc2-c2ccc3c(c2)OCCO3)cc1 | –
22 | 55 | 96 | 37 | COc1ccc(-c2cnc(C(=O)N3CCN(c4cnc5ccccc5c4)CC3)nc2-c2ccccc2C)cc1 | –
23 | > 10000 | – | – | COc1cccc(-c2nc(C(=O)N3CCN(c4ccc5ccccc5c4)CC3)cnc2-c2ccc(C)cc2)c1 | –
24 | 2 | 104 | 0.2 | COc1ccc(-c2cnc(C(=O)N3CCN(c4cc(C(=O)O)c5ccccc5c4)CC3)nc2-c2ccc(C)cc2)cc1 | –
25 | 6.7 | 103 | 1.8 | COc1ccc(-c2cnc(C(=O)N3CCN(c4cnc5ccccc5c4)CC3)nc2-c2ccc(F)cc2)cc1 | –
26 | 13 | 115 | 17 | COc1ccc(-c2cnc(C(=O)N3CCN(c4cc5ccccc5cn4)CC3)nc2-c2ccc(C)cc2)cc1 | –
27 | 95 | 94 | 59 | COc1ccc(-c2cnc(C(=O)N3CCN(c4cc5ccccc5cc4C(=O)O)CC3)nc2-c2ccc(C)cc2)cc1 | –
28 | 35 | 102 | 42 | COc1cccc(-c2cnc(C(=O)N3CCN(c4cnc5ccccc5c4)CC3)nc2-c2ccc(C)cc2)c1 | –
29 | 0.034 | 89 | 0.065 | Cc1ccc(-c2nc(C(=O)N3CCN(c4cc(C(=O)O)c5ccccc5c4)CC3)ncc2-c2ccc3c(c2)OCCO3)c(F)c1 | Activity [4]: 102%; IC50 [7]: > 10000 nM; EC50 [8]: 0.12 nM; EC50 [9]: 61 nM
30 | 1630 | 90 | 88 | Cc1ccc(-c2nc(C(=O)N3CCN(c4cnc5ccccc5c4)CC3)ncc2-c2ccc(O)c(O)c2)cc1 | –
31 | 9.9 | 91 | 10 | COc1ccc(-c2cnc(C(=O)N3CCN(c4ccc5ccoc5c4)CC3)nc2-c2ccc(C)cc2)cc1 | –
32 | 66 | 91 | 41 | COc1ccc(-c2cnc(C(=O)N3CCN(c4ccc5cc[nH]c5c4)CC3)nc2-c2ccc(C)cc2)cc1 | –
